# Assay outcomes as filed in PubChem.
# Rows were chosen to be rich in hits. Some 1.5% of all compounds tested hit in one or more screens of this group.
# CCR6 antagonist = blocks CCL20-driven beta-arrestin recruitment at human CCR6; CHO-K1 CCR6 PathHunter beta-arrestin, luminescence, CCL20-stimulated; AID 493098; inhibition, % at 20 µM; 340,000 compounds, 0.49% hits; P51684;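 active means compounds whose inhibition of the agonist-driven luminescence signal at 20 µM reaches about 50%, limit read from the data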;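 further: cells stimulated with CCL20 at 14 nM final; plate controls were DMSO with CCL20 for no effect and DMSO without agonist for full effect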
# APJ ag = agonists of human APJ apelin receptor; 330,000 compounds, 0.11% hits; P35414; activation, % at 20 µM; AID 2520; CHO-K1 APJ PathHunter beta-arrestin, luminescence; 0% DMSO wells, 100% apelin;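 active means activation more than six SD over the plate average, tested at 20 µM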;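 further: 0% = DMSO alone and 100% = apelin-13 at 10 nM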
#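 Material: CHO-K1 APJ beta-arrestin complementation cell line; Input: cell density 1000 per well; Incubation: compound stimulation 90 min at 25 °C, detection 60 min; Signal: luminescence from split beta-galactosidase complementation, Galacton Star/Emerald II substrate; Controls: DMSO-only wells as negative, 10 nM Apelin-13 as positive control.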
# APJ antag = antagonists of human APJ apelin receptor; CHO-K1 APJ beta-arrestin complementation, luminescence; inhibition, % at 20 µM; 330,000 compounds, 0.32% hits; AID 2521;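 active means inhibition above about 40% at 20 µM, limit read from the data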;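 further: cells challenged with 10 nM apelin-13 agonist together with compound; plate controls were apelin-13 plus DMSO wells for no effect and DMSO wells lacking apelin-13 for full effect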
# CXCR6 block = blocks human CXCR6 beta-arrestin recruitment. 360,000 compounds, 0.36% hits. inhibition, % at 20 µM. CHO-K1 PathHunter CXCR6 beta-arrestin, luminescence. O00574; in the data active means inhibition above about 34%, passing the limit was not always enough;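 further: antagonist mode with CXCL16 agonist at 10 nM final; 0% = 10 nM CXCL16 with DMSO and 100% = unstimulated wells without agonist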
# Target sequence (O00574 whole entry, looked up): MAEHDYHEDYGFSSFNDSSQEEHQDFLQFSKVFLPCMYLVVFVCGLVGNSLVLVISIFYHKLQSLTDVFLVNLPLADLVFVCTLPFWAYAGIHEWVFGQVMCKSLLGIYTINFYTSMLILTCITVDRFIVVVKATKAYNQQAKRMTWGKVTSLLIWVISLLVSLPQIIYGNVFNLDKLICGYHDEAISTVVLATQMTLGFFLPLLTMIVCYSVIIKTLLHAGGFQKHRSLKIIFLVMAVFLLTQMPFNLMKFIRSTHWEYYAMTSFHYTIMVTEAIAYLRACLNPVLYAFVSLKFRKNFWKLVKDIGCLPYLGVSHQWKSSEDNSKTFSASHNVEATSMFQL
# EBI2 antag = EBI2 (human) antagonism; P32249; inhibition, % at 5 µM; 360,000 compounds, 0.81% hits; EBI2 beta-arrestin recruitment, luminescence, 7a,25-OHC stimulated; in the data active means inhibition above about 38%;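 further: enzyme fragment complementation signal reports receptor beta-arrestin coupling in cells; 0% = agonist plus DMSO wells and 100% = wells without agonist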
# EBI2 antag conf = confirmation of human EBI2 receptor antagonists; EBI2 beta-arrestin luminescence, 7a,25-OHC antagonism; shares compounds with EBI2 antag; inhibition, % at 5 µM; 2,400 compounds, 29% hits;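 active means inhibition of at least 50%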
# EBI2 ag = counter-screen for EBI2 antagonists: EBI2 agonist activity; AID 652000; shares compounds with EBI2 antag; 2,400 tested, under 10 active; EBI2-expressing cells, agonist mode, luminescence, 60 min; 0% vehicle, 100% 7α,25-dihydroxycholesterol control; activation, % at 5 µM;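 active means activation of at least 50%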
# bGal counter = inhibits E. coli beta-galactosidase, counter-screen for EBI2 antagonists; 2,400 compounds, 1% hits; shares compounds with EBI2 antag; purified beta-galactosidase, luminescent Galacton Star, 15 min; inhibition, % at 5 µM;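 active means replicate-average signal at least 3 plate SD below neutral wells, shown as high inhibition, flagging enzyme-inhibiting false positives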;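 further: 0% = DMSO wells with enzyme and 100% = wells lacking enzyme; higher means stronger loss of beta-gal luminescence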
# The depositor's hits bear a star; . = not tested or not shown.
SMILES,CCR6 antagonist,APJ ag,APJ antag,CXCR6 block,EBI2 antag,EBI2 antag conf,EBI2 ag,bGal counter
COC(=O)c1ccc(N=c2sc(C(=O)OC)cc(=O)n2C)cc1,21,.,.,3,66*,78*,-1,-16
CN(C)CCCN(C(=O)CCc1ccccc1)c1nc2c(F)cccc2s1,14,-1,2,0,-10,.,.,.
COc1ccc(C(NC(=O)C2CCN(CCOc3ccc(Cl)cc3)CC2)c2cccs2)cc1 (stereo unspecified),.,.,.,4,46*,32,1,9
COC(=O)c1ccc(OCC(O)CN2CCN(C(=O)c3ccco3)CC2)cc1 (stereo unspecified),-1,2,-9,-12,-3,.,.,.
COc1ccc(NC(=O)CN(C)C(=O)c2ccc3c(c2)CC(c2ccccc2)OC3=O)cc1 (stereo unspecified),.,.,.,-8,49*,16,0,-12
CCOc1cc(C=O)cc(Br)c1OCC(N)=O,-4,-6,7,1,-7,.,.,.
Oc1ccc(Br)cc1C=Nc1ccc2c3c(cccc13)CC2,14,-4,0,10,-11,.,.,.
CC(=O)Nc1cccc(C(=O)/C=C/c2ccc(/C=C/C(=O)c3cccc(NC(C)=O)c3)cc2)c1,.,1,-7,.,.,.,.,.
Cc1cccc(COc2ccc(/C=N/NC(=O)c3nnn(-c4nonc4N)c3C)cc2)c1,5,-1,12,2,8,.,.,.
COc1cccc(-c2cc(C(=O)N3CCN(C(c4ccccc4)c4ccccc4)CC3)no2)c1,13,-1,-6,11,87*,81*,1,-6
CCc1ccc(OCC(=O)N2CCN(c3ccccc3F)CC2)cc1,11,1,-9,4,65*,75*,0,3
CCN(CC)S(=O)(=O)c1ccc(NC(=O)c2cnccn2)cc1,5,-1,11,-1,-6,.,.,.
Cc1cc(C)cc(N(CC(=O)NC2CCCC2)S(=O)(=O)c2c(C)[nH]c(=O)[nH]c2=O)c1,6,-5,7,4,-3,.,.,.
Cc1ccc(OC(=O)CCC(=O)Nc2ccc(C)c(C)c2)cc1,-3,-2,6,-2,5,.,.,.
O=C(COc1ccc(Cl)cc1Cl)N1CCCN(C(=O)COc2ccc(Cl)cc2Cl)CC1,-1,-19,5,-2,37,.,.,.
CC(=O)c1cccc(CN2CCCC(C(=O)Nc3ccc(-c4ccco4)cc3)C2)c1 (stereo unspecified),22,-2,-27,-2,-2,.,.,.
CC(C)(C)OC(=O)N1CCC(C(=O)Nc2ccc(C(=O)N3CCCCC3)cc2)CC1,2,.,.,12,-7,.,.,.
CC(C)c1ccc2oc(-c3ccc(N)cc3)nc2c1,-7,-2,-14,-11,52*,57*,0,-1
O=C(/C=C\c1cccs1)N1CCN(Cc2ccc3c(c2)OCO3)CC1,-3,-1,3,3,75*,54*,0,4
COc1ccc(OCC(=O)N2CCN(c3cccc(C(F)(F)F)c3)CC2)cc1,22,7,6,10,70*,51*,-2,-12
Cc1ccc(-n2ncc3c(N4CCCC4)ncnc32)c(C)c1,-1,-2,4,0,-2,.,.,.
COC(=O)C1(C(=O)OC)C[C@H](c2cccs2)N(Cc2ccccc2OC)[C@@H]1c1ccc(F)cc1,.,.,.,.,31,.,.,.
CC(CCc1ccccc1)NC(=O)C1CCCN(C(=O)c2cc3sccc3n2C)C1 (stereo unspecified),11,-4,-10,-4,60*,29,0,-11
O=C1C=C(c2ccc3c(c2)oc2ccccc23)C[C@@H](c2ccc(Cl)cc2)C1,5,-5,1,10,62*,23,2,5
COCC(C)NC(=O)CSc1ncnc2sc(-c3ccccc3)cc12 (stereo unspecified),5,3,6,-5,-6,.,.,.
SMILES,CCR6 antagonist,APJ ag,APJ antag,CXCR6 block,EBI2 antag,EBI2 antag conf,EBI2 ag,bGal counter
CCOc1ccc(NS(=O)(=O)c2ccc(C(=O)N(C)Cc3cccc(OC)c3OC)cc2)cc1,11,-2,-12,0,0,.,.,.
CCOC(=O)/C=C/C(=O)Nc1cc(S(=O)(=O)Nc2ccc(OC)cc2)ccc1N1CCOCC1,10,8,-51,-2,75*,72*,1,11
O=C(NCc1ccc(Cl)cc1)C1CCN(C(=O)c2ccc(Cl)cc2)CC1,19,0,-19,7,45*,26,0,11
COc1ccc(-c2nc3c(c(=O)[nH]c(=O)n3Cc3ccccc3)n2Cc2ccccc2)cc1,8,-4,-2,3,45*,10,2,-7
CC(=O)N1CC(=O)N=C1SCC(=O)Nc1nc(C)c(-c2ccccc2)s1,7,-5,17,7,3,.,.,.
CCOc1cc(N2CCOCC2)c(OCC)cc1NC(=O)COC(=O)c1cccc2ccccc12,-3,2,4,7,55*,42,0,-22
N#Cc1ccc(OCC(=O)N2CCN(S(=O)(=O)c3ccc(Cl)s3)CC2)cc1,0,-3,0,-2,81*,44,1,4
COc1ccc(CCNc2cc(-c3ccccc3)nc3ncnn23)cc1,15,-2,5,-3,45*,20,0,6
CCc1ccc2c(c1)/C(=N/N(C)C(=S)NC)C(=O)N2,8,-2,16,0,0,.,.,.
O=[N+]([O-])c1ccc(NN=Cc2cccc([N+](=O)[O-])c2)cc1,14,.,.,-2,-13,.,.,.
COC(=O)c1cc(=O)n(Cc2ccc3c(c2)OCO3)c(=Nc2ccccc2)s1,3,-7,19,9,53*,58*,-1,-15
CCc1nc2ccc(C(=O)Nc3cccc(OC)c3)cn2c1N(CC)Cc1cccc(Br)c1,.,.,.,13,13,.,.,.
CCOc1ccc(/C=N/NC(=O)Cc2cccs2)cc1,4,1,-9,-10,12,.,.,.
COc1ccc2cc(C(c3nnnn3C3CCCC3)N3CCCCCC3)c3nnnn3c2c1 (stereo unspecified),18,3,1,10,60*,34,0,-22
O=C(c1ccco1)N1CCN(C(=O)c2cc3c(=O)oc4ccccc4c3s2)CC1,-28,.,.,0,80*,61*,1,-4
O=C(CC[C@H]1O[C@@H](n2ccc(=O)[nH]c2=O)[C@H](O)[C@@H]1O)N[C@H](Cc1ccccc1)C(=O)NCC1CCCCC1,.,.,.,-14,-5,.,.,.
O=C(c1cc(=O)c2ccccc2o1)N1CCN(c2ccccc2F)CC1,5,-4,6,2,64*,33,0,-11
COc1ccc(OC)c(S(=O)(=O)N2CCN(CC(O)COc3ccccc3)CC2)c1 (stereo unspecified),11,-3,16,-3,46*,8,1,10
